Assay results: ChEMBL document CHEMBL4145448, “Broad activity of diphenyleneiodonium analogues against Mycobacterium tuberculosis, malaria parasites and bacterial pathogens” (Eur J Med Chem, 2018)

What was measured:
Pseudomonas aeruginosa [1] = assay: Antibacterial activity against Pseudomonas aeruginosa ATCC 27853 after 18 hrs by broth microdilution method; assay type: functional; conditions: ATCC 27853, 18 h
Summary of the method: (§1)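 Broth microdilution per CLSI in cation-adjusted Mueller-Hinton broth. 100 µL inoculum (~10^6 cfu/mL in CaMHB) mixed with 100 µL CaMHB containing compound, 0 to 128 µM. Incubated 18 h at 37 °C. MIC taken as the lowest concentration with no visible growth. Polymyxin B served as positive control. Isolates were stored at -80 °C in tryptone soy broth with 20% glycerol.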

Pseudomonas aeruginosa [2] = assay: Antibacterial activity against Pseudomonas aeruginosa isolate 912 after 18 hrs by broth microdilution method; assay type: functional; conditions: isolate 912, 18 h; summary of the method: as §1
Pseudomonas aeruginosa [3] = assay: Antibacterial activity against Pseudomonas aeruginosa isolate 19147nm after 18 hrs by broth microdilution method; assay type: functional; summary of the method: as §1
Pseudomonas aeruginosa [4] = assay: Antibacterial activity against Pseudomonas aeruginosa isolate M146201 after 18 hrs by broth microdilution method; assay type: functional; conditions: isolate M146201, 18 h; summary of the method: as §1
Acinetobacter baumannii [5] = assay: Antibacterial activity against Acinetobacter baumannii ATCC 19606 after 18 hrs by broth microdilution method; assay type: functional; conditions: ATCC 19606 = CIP 70.34 = JCM 6841, 18 h; summary of the method: as §1
Acinetobacter baumannii [6] = assay: Antibacterial activity against Acinetobacter baumannii isolate 246-01-C after 18 hrs by broth microdilution method; assay type: functional; summary of the method: as §1
Acinetobacter baumannii [7] = assay: Antibacterial activity against Acinetobacter baumannii ATCC 19606 col10 after 18 hrs by broth microdilution method; assay type: functional; conditions: ATCC 19606 = CIP 70.34 = JCM 6841 col10, 18 h; summary of the method: as §1
Klebsiella pneumoniae [8] = assay: Antibacterial activity against Klebsiella pneumoniae ATCC 13883 after 18 hrs by broth microdilution method; assay type: functional; conditions: ATCC 13883, 18 h; summary of the method: as §1
Klebsiella pneumoniae [9] = assay: Antibacterial activity against Klebsiella pneumoniae isolate M320445 after 18 hrs by broth microdilution method; assay type: functional; conditions: isolate M320445, 18 h; summary of the method: as §1
Klebsiella pneumoniae [10] = assay: Antibacterial activity against Klebsiella pneumoniae isolate 224-11-C after 18 hrs by broth microdilution method; assay type: functional; summary of the method: as §1
Enterococcus faecium = assay: Antibacterial activity against vancomycin-resistant Enterococcus faecium ATCC 700221 after 18 hrs by broth microdilution method; assay type: functional; conditions: ATCC 700221, 18 h; summary of the method: as §1
Escherichia coli [11] = assay: Antibacterial activity against Escherichia coli N2381 after 18 hrs by broth microdilution method; assay type: functional; conditions: N2381, 18 h; summary of the method: as §1
Escherichia coli [12] = assay: Antibacterial activity against Escherichia coli N11281 after 18 hrs by broth microdilution method; assay type: functional; conditions: N11281, 18 h; summary of the method: as §1
Staphylococcus aureus [13] = assay: Antibacterial activity against vancomycin-intermediate Staphylococcus aureus ATCC 700698 after 18 hrs by broth microdilution method; assay type: functional; conditions: ATCC 700698, 18 h; summary of the method: as §1
Staphylococcus aureus [14] = assay: Antibacterial activity against vancomycin-resistant Staphylococcus aureus ATCC 700699 after 18 hrs by broth microdilution method; assay type: functional; conditions: ATCC 700699, 18 h; summary of the method: as §1
[15] = Selectivity index, ratio of CC50 for human HepG2 cells in presence of 1% FBS to MIC for Pseudomonas aeruginosa ATCC 27853; assay type: toxicity; conditions: read-out: Selectivity Index
Summary of the method: (§2)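 Selectivity index is CC50 (1% FBS) divided by MIC. […] They then got compound at 300 to 0.14 µM (3-fold steps) for 24 h at 37 °C, 5% CO2. Resazurin (10 µM, 2 h) was read at ex/em 560/590 in duplicate wells. For MIC, CLSI broth microdilution was run in CaMHB with ~10^6 cfu/mL inoculum and 0–128 µM compound.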

[16] = Selectivity index, ratio of CC50 for human HepG2 cells in presence of 1% FBS to MIC for Pseudomonas aeruginosa isolate 912; assay type: toxicity; conditions: read-out: Selectivity Index; summary of the method: as §2
[17] = Selectivity index, ratio of CC50 for human HepG2 cells in presence of 1% FBS to MIC for Pseudomonas aeruginosa isolate 18878B klon 1; assay type: toxicity; conditions: read-out: Selectivity Index; summary of the method: as §2
[18] = Selectivity index, ratio of CC50 for human HepG2 cells in presence of 1% FBS to MIC for Pseudomonas aeruginosa isolate M146201; assay type: toxicity; conditions: read-out: Selectivity Index; summary of the method: as §2
[19] = Selectivity index, ratio of CC50 for human HepG2 cells in presence of 1% FBS to MIC for Acinetobacter baumannii isolate 246-01-C; assay type: toxicity; conditions: read-out: Selectivity Index
[20] = Selectivity index, ratio of CC50 for human HepG2 cells in presence of 1% FBS to MIC for Acinetobacter baumannii ATCC 17978; assay type: toxicity; conditions: read-out: Selectivity Index
[21] = Selectivity index, ratio of CC50 for human HepG2 cells in presence of 1% FBS to MIC for Acinetobacter baumannii ATCC 19606 col10; assay type: toxicity; conditions: read-out: Selectivity Index
[22] = Selectivity index, ratio of CC50 for human HepG2 cells in presence of 1% FBS to MIC for Klebsiella pneumoniae isolate M320445; assay type: toxicity; conditions: read-out: Selectivity Index
[23] = Selectivity index, ratio of CC50 for human HepG2 cells in presence of 1% FBS to MIC for Klebsiella pneumoniae isolate 1; assay type: toxicity; conditions: read-out: Selectivity Index
[24] = Selectivity index, ratio of CC50 for human HepG2 cells in presence of 1% FBS to MIC for methicillin-resistant Staphylococcus aureus ATCC 43300; assay type: toxicity; conditions: read-out: Selectivity Index; summary of the method: as §2
[25] = Selectivity index, ratio of CC50 for human HepG2 cells in presence of 1% FBS to MIC for Klebsiella pneumoniae isolate 248-33-D; assay type: toxicity; conditions: read-out: Selectivity Index
[26] = Selectivity index, ratio of CC50 for human HepG2 cells in presence of 1% FBS to MIC for Escherichia coli N4149; assay type: toxicity; conditions: read-out: Selectivity Index
[27] = Selectivity index, ratio of CC50 for human HepG2 cells in presence of 1% FBS to MIC for Escherichia coli N11281; assay type: toxicity; conditions: read-out: Selectivity Index
[28] = Selectivity index, ratio of CC50 for human HepG2 cells in presence of 1% FBS to MIC for vancomycin-resistant Enterococcus faecium ATCC 700221; assay type: toxicity; conditions: read-out: Selectivity Index; summary of the method: as §2
[29] = Selectivity index, ratio of CC50 for human HepG2 cells in presence of 1% FBS to MIC for vancomycin-intermediate Staphylococcus aureus ATCC 700698; assay type: toxicity; conditions: read-out: Selectivity Index; summary of the method: as §2
[30] = Cytotoxicity against human HepG2 cells after 24 hrs in presence of 1% FBS by resazurin dye based assay; assay type: cell-based
Summary of the method: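 HepG2 cells seeded at 4000/well in DMEM with 1% FBS and allowed to attach for 24 h at 37 °C, 5% CO2. Compounds added from 300 to 0.14 µM in 3-fold steps and incubated 24 h. 10 µM resazurin added for 2 h, fluorescence read at ex/em 560/590. Percent viability computed relative to untreated and negative controls, duplicate wells.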

Plasmodium falciparum = assay: Growth inhibition of CQ-sensitive GFP-fused Plasmodium falciparum D10 after 90 hrs by ethidium bromide staining based flow cytometry; assay type: functional, organism-based; conditions: D10, 90 h
Summary of the method: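 Parasites cultured in human O+ erythrocytes in RPMI-HEPES pH 7.4 with hypoxanthine, NaHCO3, gentamicin and 0.5% Albumax II under 1% O2/4% CO2 at 37 °C. Synchronised to rings with heparin plus sorbitol. Set up at 1% parasitaemia and 1% haematocrit with 10x compound added. Cultured 90 h to next-cycle trophozoites. Stained with 10 µg/mL ethidium bromide for 1 h, washed, parasitaemia counted by flow cytometry with GFP gating.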

[31] = Selectivity index, ratio of CC50 for human HepG2 cells in presence of 1% FBS to IC50 for CQ-sensitive GFP-fused Plasmodium falciparum D10; assay type: toxicity; conditions: read-out: Ratio IC50

Row | Compound | MIC (Pseudomonas aeruginosa [1]) [µM] | MIC (Pseudomonas aeruginosa [2]) [µM] | MIC (Pseudomonas aeruginosa [3]) [µM] | MIC (Pseudomonas aeruginosa [4]) [µM] | MIC (Acinetobacter baumannii [5]) [µM] | MIC (Acinetobacter baumannii [6]) [µM] | MIC (Acinetobacter baumannii [7]) [µM] | MIC (Klebsiella pneumoniae [8]) [µM] | MIC (Klebsiella pneumoniae [9]) [µM] | MIC (Klebsiella pneumoniae [10]) [µM] | MIC (Enterococcus faecium) [µM] | MIC (Escherichia coli [11]) [µM] | MIC (Escherichia coli [12]) [µM] | MIC (Staphylococcus aureus [13]) [µM] | MIC (Staphylococcus aureus [14]) [µM] | selectivity ratio [15] | selectivity ratio [16] | selectivity ratio [17] | selectivity ratio [18] | selectivity ratio [19] | also measured
1 | COc1ccc2c(c1)[I+]c1ccccc1-2 | > 70 | > 70 | 8.7 | 70 | 18 | 35 | 2.2 | > 70 | 70 | > 70 | 4.4 | 35 | > 70 | 8.7 | 8.7 | > 0.11 | > 0.11 | 0.39 | 0.11 | 0.21 | selectivity ratio [20]: 0.39; selectivity ratio [21]: 3.1; selectivity ratio [22]: 0.11; selectivity ratio [23]: > 0.11; selectivity ratio [24]: 1.6; selectivity ratio [25]: > 0.11; selectivity ratio [26]: > 0.11; selectivity ratio [27]: > 0.11; selectivity ratio [28]: 1.6; selectivity ratio [29]: 0.78; CC50 at 24 h [30]: 6800 nM
2 | Cc1cccc2c1-c1ccccc1[I+]2 | 18 | 1.1 | 0.57 | 2.3 | 2.3 | 2.3 | 2.3 | 18 | 36 | > 72 | 2.3 | 18 | 18 | 36 | 36 | 0.14 | 2.3 | 2.3 | 1.2 | 1.2 | IC50 (Plasmodium falciparum): 70 nM; selectivity ratio [20]: 2.3; selectivity ratio [21]: 1.2; selectivity ratio [22]: 0.07; selectivity ratio [23]: 0.04; selectivity ratio [24]: 0.07; selectivity ratio [25]: > 0.04; selectivity ratio [26]: > 0.04; selectivity ratio [27]: 0.14; selectivity ratio [28]: 1.2; selectivity ratio [29]: 0.07; selectivity ratio [31]: 37; CC50 at 24 h [30]: 2600 nM
3 | c1ccc2c(c1)[I+]c1ccccc1-2 | 75 | 4.7 | 2.3 | 9.3 | 9.3 | 4.7 | 4.7 | 37 | 37 | 75 | 4.7 | 37 | 37 | 19 | 19 | 0.39 | 6.3 | 6.3 | 3.1 | 6.3 | IC50 (Plasmodium falciparum): 130 nM; selectivity ratio [20]: 13; selectivity ratio [21]: 6.3; selectivity ratio [22]: 0.78; selectivity ratio [23]: 0.78; selectivity ratio [24]: 6.3; selectivity ratio [25]: 0.78; selectivity ratio [26]: 0.78; selectivity ratio [27]: 0.78; selectivity ratio [28]: 6.3; selectivity ratio [29]: 1.6; selectivity ratio [31]: 221; CC50 at 24 h [30]: 29200 nM
4 | COc1cccc2c1-c1ccccc1[I+]2 | > 70 | 70 | 70 | > 70 | 35 | 70 | 17 | > 70 | 70 | > 70 | 8.7 | 70 | > 70 | 35 | 35 | > 0.55 | 0.55 | 0.55 | > 0.55 | 0.55 | IC50 (Plasmodium falciparum): 170 nM; selectivity ratio [20]: 1.1; selectivity ratio [21]: 2.2; selectivity ratio [22]: 0.55; selectivity ratio [23]: > 0.55; selectivity ratio [24]: 1.1; selectivity ratio [25]: > 0.55; selectivity ratio [26]: > 0.55; selectivity ratio [27]: > 0.55; selectivity ratio [28]: 4.4; selectivity ratio [29]: 1.1; selectivity ratio [31]: 225; CC50 at 24 h [30]: 38300 nM
